ChEMBL document CHEMBL2040765, “Synthesis and anticancer activity of a series of norcantharidin analogues” (2012)

Columns and labels:
Format in all cases: functional
[1] = test system: A-431; test: Growth inhibition of human A431 cells at 100 uM after 72 hrs y MTT assay
How it was run: (§1)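 Log-phase cells in supplemented DMEM (10% FBS, 4 mM glutamine, antibiotics; 37 °C, 5% CO2) were plated in duplicate at 2500–4000 cells/well. Compound was added 24 h later at a fixed 100 µM, from 40 mM DMSO stocks. After 72 h, MTT absorbance was read at 540 nm and expressed as percent growth inhibition; 100% means total inhibition.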

[2] = test system: NCI-H460; test: Growth inhibition of human H460 cells at 100 uM after 72 hrs y MTT assay; how it was run: as §1
[3] = Growth inhibition of human BE(2)-C cells at 100 uM after 72 hrs y MTT assay; how it was run: as §1
[4] = Growth inhibition of human SJ-G2 cells at 100 uM after 72 hrs y MTT assay; how it was run: as §1
[5] = test system: DU-145; test: Growth inhibition of human DU145 cells at 100 uM after 72 hrs y MTT assay; how it was run: as §1
[6] = test system: A2780; test: Growth inhibition of human A2780 cells at 100 uM after 72 hrs y MTT assay; how it was run: as §1
[7] = test system: HT-29; test: Growth inhibition of human HT-29 cells at 100 uM after 72 hrs y MTT assay; how it was run: as §1
[8] = test system: SW480; test: Growth inhibition of human SW480 cells at 100 uM after 72 hrs y MTT assay; how it was run: as §1
[9] = test system: MCF7; test: Growth inhibition of human MCF7 cells at 100 uM after 72 hrs y MTT assay; how it was run: as §1

SMILES	growth inhibition (GI) [1] [%]	growth inhibition (GI) [2] [%]	growth inhibition (GI) [3] [%]	growth inhibition (GI) [4] [%]	inhibition of growth at 100 µM ([5]; Homo sapiens, DU-145, 72 h, read-out: GI) [%]	inhibition of growth at 100 µM ([6]; Homo sapiens, A2780, 72 h, read-out: GI) [%]	growth inhibition (GI) [7] [%]	growth inhibition (GI) [8] [%]	growth inhibition (GI) [9] [%]	inhibition of growth at 100 µM ([3]; Homo sapiens, BE(2)-C, 72 h, read-out: GI) [%]	inhibition of growth at 100 µM ([4]; Homo sapiens, SJ-G2, 72 h, read-out: GI) [%]	growth inhibition (GI) [5] [%]	growth inhibition (GI) [6] [%]	inhibition of growth at 100 µM ([7]; Homo sapiens, HT-29, 72 h, read-out: GI) [%]	inhibition of growth at 100 µM ([8]; Homo sapiens, SW480, 72 h, read-out: GI) [%]	inhibition of growth at 100 µM ([9]; Homo sapiens, MCF7, 72 h, read-out: GI) [%]
CC1OC1CO[C@H]1OC(=O)[C@H]2[C@@H]1[C@@H]1CC[C@H]2O1 (stereo in doubt; 23)	35	24	54	88	37	55	75	41	61	–	–	–	–	–	–	–
CC1OC1CO[C@H]1OC(=O)[C@H]2[C@@H]1[C@@H]1CC[C@H]2O1 (stereo in doubt; 24)	17	9	–	–	–	–	–	–	–	53	79	20	58	68	37	46
